Experimental data reported in ChEMBL document CHEMBL3286300, “Fluorine modulates species selectivity in the triazolopyrimidine class of Plasmodium falciparum dihydroorotate dehydrogenase inhibitors” (J Med Chem, 2014).
pIC50, pKd: −log10 of the molar value.

Tests used:
[1] = biological target: T1, Dihydroorotate dehydrogenase (Plasmodium falciparum, UniProt Q54A96); assay: Binding affinity to Plasmodium falciparum DHODH by isothermal titration calorimetry
T1 sequence (Q54A96 whole entry): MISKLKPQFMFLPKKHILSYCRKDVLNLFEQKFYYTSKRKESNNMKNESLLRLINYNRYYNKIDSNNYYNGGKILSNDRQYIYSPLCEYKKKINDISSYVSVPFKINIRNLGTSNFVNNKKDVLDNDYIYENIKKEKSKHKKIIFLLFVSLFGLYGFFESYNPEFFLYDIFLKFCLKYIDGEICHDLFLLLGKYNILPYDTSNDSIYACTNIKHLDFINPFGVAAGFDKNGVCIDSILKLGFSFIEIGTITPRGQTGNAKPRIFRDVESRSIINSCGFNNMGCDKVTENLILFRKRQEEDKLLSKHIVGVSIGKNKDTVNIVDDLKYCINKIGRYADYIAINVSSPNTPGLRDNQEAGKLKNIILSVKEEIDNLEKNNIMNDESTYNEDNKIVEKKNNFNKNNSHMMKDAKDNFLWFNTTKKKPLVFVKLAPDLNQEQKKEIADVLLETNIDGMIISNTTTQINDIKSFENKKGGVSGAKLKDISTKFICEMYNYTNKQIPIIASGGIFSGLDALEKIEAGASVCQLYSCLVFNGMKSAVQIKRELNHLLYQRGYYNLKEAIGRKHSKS
Procedure, shortened: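 ITC at 30 °C in 10 mM Hepes pH 7.8, 20 mM NaCl, 5% glycerol, 1 mM LDAO, 0.2% DMSO. PfDHODH (5–10 μM) in the cell was titrated with 50 μM inhibitor. Triplicate runs.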

[2] = biological target: T1, Dihydroorotate dehydrogenase; assay: Inhibition of N-terminal His6-tagged recombinant Plasmodium falciparum DHODH (amino acid residues 158 to 569) expressed in Escherichia coli BL21 cells assessed as orotic acid production using dihydroorotate as substrate by DCIP dye-based assay
Procedure, shortened: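 The assay buffer was 100 mM Hepes pH 8.0, 150 mM NaCl, 10% glycerol, 0.1% Triton, with 0.2 mM DHO, 0.02 mM CoQD and 0.12 mM DCIP. Runs started with 2–10 nM enzyme at 25 °C, reading A600 initial rates. Inhibitor was 0.01–100 μM in 3-fold steps, in triplicate. IC50 came from a three-parameter log[I]-response fit.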

[3] = Partition coefficient, log D of the compound at pH 7.4 by chromatography; assay type: physicochemical; conditions: octanol/water
Procedure, shortened: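 LogD at pH 7.4 estimated from chromatographic retention, compared against standards of known partition coefficient.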

[4] = Inhibition of C-terminal His6-tagged human DHODH (amino acid residues 30 to 396) L46A mutant expressed in Escherichia coli BL21 cells assessed as orotic acid production using dihydroorotate as substrate by direct assay in presence of oxygen depleting system
[5] = biological target: T2, Dihydroorotate dehydrogenase (quinone), mitochondrial (Homo sapiens, UniProt Q02127); assay: Inhibition of C-terminal His6-tagged human DHODH (amino acid residues 30 to 396) expressed in Escherichia coli BL21 cells assessed as orotic acid production using dihydroorotate as substrate by DCIP dye-based assay
T2 sequence (Q02127 whole entry, the tested form may be a part): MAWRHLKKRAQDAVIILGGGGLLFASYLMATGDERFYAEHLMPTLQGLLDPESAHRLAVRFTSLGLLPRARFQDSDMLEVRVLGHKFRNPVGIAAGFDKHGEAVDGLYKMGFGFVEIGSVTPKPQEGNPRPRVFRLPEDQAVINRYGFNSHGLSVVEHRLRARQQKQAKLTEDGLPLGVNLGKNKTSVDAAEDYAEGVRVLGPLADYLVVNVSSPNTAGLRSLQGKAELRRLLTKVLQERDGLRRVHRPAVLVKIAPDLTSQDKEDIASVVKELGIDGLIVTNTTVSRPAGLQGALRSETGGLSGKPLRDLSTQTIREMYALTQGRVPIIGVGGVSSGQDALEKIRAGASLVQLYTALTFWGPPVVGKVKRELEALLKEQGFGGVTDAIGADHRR
Procedure, shortened: (§1)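 Assay buffer 100 mM Hepes pH 8.0, 150 mM NaCl, 10% glycerol, 0.1% Triton, with 0.2 mM DHO, 0.02 mM CoQD and 0.12 mM DCIP. DCIP reduction read at 600 nm, 25 °C, started with 2–10 nM enzyme. Inhibitor 0.01–100 μM in 3-fold steps, triplicate. IC50 from a three-parameter fit of vi/vo.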

[6] = biological target: T2, Dihydroorotate dehydrogenase (quinone), mitochondrial; assay: Inhibition of C-terminal His6-tagged human DHODH (amino acid residues 33 to 396) expressed in Escherichia coli BL21 cells assessed as orotic acid production using dihydroorotate as substrate by direct assay in presence of oxygen depleting system
[7] = Inhibition of C-terminal His6-tagged human DHODH (amino acid residues 30 to 396) R136A mutant expressed in Escherichia coli BL21 cells assessed as orotic acid production using dihydroorotate as substrate by direct assay in presence of oxygen depleting system
[8] = Inhibition of C-terminal His6-tagged human DHODH (amino acid residues 30 to 396) L359A mutant expressed in Escherichia coli BL21 cells assessed as orotic acid production using dihydroorotate as substrate by direct assay in presence of oxygen depleting system
[9] = Inhibition of dog DHODH (amino acid residues 48 to 414) expressed in Escherichia coli BL21 cells assessed as orotic acid production using dihydroorotate as substrate by DCIP dye-based assay; parameters: species or system Canis lupus familiaris; procedure, shortened: as §1
[10] = Inhibition of C-terminal His6-tagged human DHODH (amino acid residues 30 to 396) H56A mutant expressed in Escherichia coli BL21 cells assessed as orotic acid production using dihydroorotate as substrate by direct assay in presence of oxygen depleting system
Plasmodium falciparum = assay: Antimalarial activity against Plasmodium falciparum 3D7 infected in RBC after 72 hrs by SYBR green dye based flow cytometry; assay type: functional, organism-based; conditions: 3D7, 72 h
[11] = biological target: Dihydroorotate dehydrogenase (quinone), mitochondrial (Mus musculus, UniProt O35435); assay: Inhibition of mouse DHODH (amino acid residues 30 to 396) expressed in Escherichia coli BL21 cells assessed as orotic acid production using dihydroorotate as substrate by DCIP dye-based assay; procedure, shortened: as §1
Dihydroorotate dehydrogenase (quinone), mitochondrial (Mus musculus, UniProt O35435), sequence (O35435 whole entry, the tested form may be a part): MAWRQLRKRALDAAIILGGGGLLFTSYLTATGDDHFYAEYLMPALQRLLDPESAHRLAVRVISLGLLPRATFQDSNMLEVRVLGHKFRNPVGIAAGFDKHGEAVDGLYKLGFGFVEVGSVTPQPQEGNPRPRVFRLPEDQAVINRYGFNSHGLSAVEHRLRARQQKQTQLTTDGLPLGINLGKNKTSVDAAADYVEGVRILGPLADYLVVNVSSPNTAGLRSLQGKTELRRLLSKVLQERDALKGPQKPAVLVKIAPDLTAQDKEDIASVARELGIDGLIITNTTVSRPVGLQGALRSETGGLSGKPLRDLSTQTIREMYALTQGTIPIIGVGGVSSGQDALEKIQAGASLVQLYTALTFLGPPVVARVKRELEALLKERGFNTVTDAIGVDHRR

[12] = biological target: T3, Dihydroorotate dehydrogenase (quinone), mitochondrial (Rattus norvegicus, UniProt Q63707); assay: Inhibition of rat DHODH (amino acid residues 30 to 396) expressed in Escherichia coli BL21 cells assessed as orotic acid production using dihydroorotate as substrate by DCIP dye-based assay; procedure, shortened: as §1
T3 sequence (Q63707 whole entry, the tested form may be a part): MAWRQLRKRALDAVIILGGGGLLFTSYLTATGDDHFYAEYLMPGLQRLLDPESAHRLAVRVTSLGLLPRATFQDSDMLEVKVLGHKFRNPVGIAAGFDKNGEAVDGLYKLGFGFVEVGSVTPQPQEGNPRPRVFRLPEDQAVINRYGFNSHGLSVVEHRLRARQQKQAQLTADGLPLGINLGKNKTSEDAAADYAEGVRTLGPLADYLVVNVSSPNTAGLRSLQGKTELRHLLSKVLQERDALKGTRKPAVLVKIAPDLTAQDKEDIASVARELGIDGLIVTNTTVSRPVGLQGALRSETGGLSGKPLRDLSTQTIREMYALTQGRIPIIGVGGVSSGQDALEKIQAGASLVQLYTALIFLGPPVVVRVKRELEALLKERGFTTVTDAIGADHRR

BL21 [13] = assay: Ratio of IC50 for C-terminal His6-tagged human DHODH (amino acid residues 30 to 396) L46A mutant expressed in Escherichia coli BL21 cells to IC50 for C-terminal His6-tagged wild type human DHODH (amino acid residues 30 to 396) expressed in Escherichia coli BL21 cells
BL21 [14] = assay: Ratio of IC50 for C-terminal His6-tagged human DHODH (amino acid residues 30 to 396) L359A mutant expressed in Escherichia coli BL21 cells to IC50 for C-terminal His6-tagged wild type human DHODH (amino acid residues 30 to 396) expressed in Escherichia coli BL21 cells
BL21 [15] = assay: Ratio of IC50 for C-terminal His6-tagged human DHODH (amino acid residues 30 to 396) R136A mutant expressed in Escherichia coli BL21 cells to IC50 for C-terminal His6-tagged wild type human DHODH (amino acid residues 30 to 396) expressed in Escherichia coli BL21 cells
BL21 [16] = assay: Selectivity ratio of IC50 for C-terminal His6-tagged human DHODH (amino acid residues 30 to 396) expressed in Escherichia coli BL21 cells to IC50 for N-terminal His6-tagged recombinant Plasmodium falciparum DHODH (amino acid residues 158 to 569) expressed in Escherichia coli BL21 cells
[17] = biological target: T3, Dihydroorotate dehydrogenase (quinone), mitochondrial; assay: Binding affinity to rat DHODH by isothermal titration calorimetry
Procedure, shortened: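 Run at 30 °C in 10 mM Hepes pH 7.8, 20 mM NaCl, 5% glycerol, 1 mM LDAO, 0.2% DMSO. Rat DHODH (5–8 μM) in the cell, titrated with 50 μM inhibitor. Triplicate runs, analysed with NITPIC and SEDPHAT.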

Structure (SMILES)	pKd [1]	pIC50 [2]	logD [3]	pIC50 [4]	pIC50 [5]	pIC50 [6]	pIC50 [7]	pIC50 [8]	pIC50 [9]	pIC50 [10]	pIC50 (Plasmodium falciparum)	pIC50 [11]	pIC50 [12]	Ratio IC50 (BL21 [13])	Ratio IC50 (BL21 [14])	Ratio IC50 (BL21 [15])	Ratio IC50 (BL21 [16])	pKd [17]
Cc1cc(Nc2ccc(C(F)(F)F)cc2)n2nc(C(C)(F)F)nc2n1	7.57	7.34	4.05	< 4.00	< 4.00	< 4.00	< 4.00	< 4.00	< 4.00	< 4.00	8.44							
Cc1cc(Nc2ccc(C(F)(F)F)cc2)n2nc(C(F)(F)F)nc2n1					< 4.00				4.07		8.20	5.01	5.46					
Cc1cc(Nc2cc(F)c(C(F)(F)F)c(F)c2)n2nc(C(F)(F)F)nc2n1	8.02	7.66	5.01	< 4.00	5.80	5.68	< 4.00	4.46	6.49	6.05	8.74	7.06	7.31	50	10	50		
Cc1cc(Nc2ccc(C(F)(F)F)c(F)c2)n2nc(C(C)(F)F)nc2n1	8.01	7.46	4.25	< 4.00	4.77	4.35	< 4.00	< 4.00	5.14	4.17	8.41	5.80	6.10					
Cc1cc(Nc2cc(F)c(C(F)(F)F)c(F)c2)n2ncnc2n1					< 4.00				< 4.00			< 4.52	4.43				> 769	
Cc1cc(Nc2ccc(C(F)(F)F)cc2)n2ncnc2n1			3.55						< 4.00			< 4.00						
Cc1cc(Nc2cc(F)c(C(F)(F)F)c(F)c2)n2nc(C(C)(F)F)nc2n1	8.29	7.70	4.46	< 4.00	5.68	5.57	< 4.00	< 4.00	6.15	5.28	7.92	6.74	6.89	50	> 50	50	100	7.32
